Laboratory results as given in ChEMBL document CHEMBL1133665, “Secondary amides of (R)-3,3,3-trifluoro-2-hydroxy-2-methylpropionic acid as inhibitors of pyruvate dehydrogenase kinase” (J Med Chem, 2000).
Active and inactive are the calls of the source. The calls are words filed in the database; no cut-off is given here.

Tests used:
Homo sapiens [1] = species: Homo sapiens; assay: Effective concentration required to increase the oxidation of lactate in cellular assay using Human Skin Fibroblasts; Inactive; assay type: functional
Outline: (§1)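 Human fibroblasts harvested with trypsin 2-4 days post-confluence and assayed in suspension ((3.5-5) × 10^5 cells per tube) with test compound or solvent control. Equilibrated at 37 °C, then started with DMEM-S containing 25 µM lactate and 0.2 µCi/mL d,l-[1-14C]lactate. Gassed with 95% O2/5% CO2 and shaken 25 min at 37 °C. Stopped with TCA; released 14CO2 trapped and counted by scintillation. EC50 ± standard error.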

[2] = molecular target: Pyruvate dehydrogenase kinase (Rattus norvegicus, UniProt Q63065+A6IPZ9+Q64536+O54937); assay: Inhibitory activity tested against Pyruvate Dehydrogenase Kinase (PDHK) receptor from rats.; assay type: protein assay
Outline: (§2)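 Commercial PDH complex used as the kinase-containing preparation. PDHK inhibition read spectrophotometrically as NADH production at 340 nm, measured with and without ATP. IC50 ± standard error, from purified substances.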

[3] = molecular target: Pyruvate dehydrogenase kinase (Rattus norvegicus) (UniProt Q63065+A6IPZ9+Q64536+O54937); assay: Inhibition of Pyruvate Dehydrogenase Kinase (PDHK) receptor from rats; Inactive; assay type: protein assay; outline: as §2
Rattus norvegicus [4] = assay: In vivo %control of lactate in normal Sprague-Dawley rats after 2 hr at a dose of 300 umol/Kg; assay type: functional
Outline: (§3)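 Male Sprague-Dawley rats, about 200 g, randomly assigned to groups (n = 6/group) and fasted 24 h. Single oral dose of compound in 0.5% carboxymethylcellulose/0.2% Tween-80 (1 mL/100 g), or vehicle alone. Blood taken 2 h post-dose into heparin/fluoride tubes; lactate measured on a biochemistry analyzer. Expressed as percent of vehicle control; groups compared by two-tailed unpaired t-test.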

Homo sapiens [5] = species: Homo sapiens; assay: Effective concentration required to increase the oxidation of lactate in cellular assay using Human Skin Fibroblasts; assay type: functional; outline: as §1
Rattus norvegicus [6] = assay: In vivo %control of lactate in normal Sprague-Dawley rats after 2 hr at a dose of 30 umol/Kg; assay type: functional; outline: as §3
Rattus norvegicus [7] = assay: In vivo %control of lactate in normal Sprague-Dawley rats after 2 hr at a dose of 30 umol/Kg; Not active; assay type: functional, organism-based; outline: as §3
Rattus norvegicus [8] = assay: In vivo %control of lactate in normal Sprague-Dawley rats after 2 hr at a dose of 300 umol/Kg; Not active; assay type: functional, organism-based; outline: as §3

Compound | IC50 [2] [µM] | other results
CC(C)(C)C(=O)N1CCC(Cc2ccccc2)CC1 | 282 | IA (Homo sapiens [1]): inactive
CC(C)NC(=O)N1CCC(Cc2ccccc2)CC1 |  | IA [3]: inactive
COc1cc(C(=O)N2CCN(C(=O)[C@@](C)(O)C(F)(F)F)C[C@H]2C)cc(OC)c1OC | 0.04 | Control (Rattus norvegicus [6]): 71%; Control (Rattus norvegicus [4]): 60%; EC50 (Homo sapiens [5]): 0.159 µM
CNS(=O)(=O)NC1C2CC3CC(C2)CC1C3 (stereo not given) |  | IA [3]: inactive
O=C(N1CCC(Cc2ccccc2)CC1)C1(O)CC1 | 260 | 
CC(=O)C(=O)NC1C2CC3CC(C2)CC1C3 (stereo not given) |  | IA [3]: inactive
O=C(Nc1ccccc1Cl)C(Cl)Cl | 47 | 
C/N=C(\S)N1CC=C(C(C)(C)C)CC1 | 180 | 
C[C@](O)(C(=O)Nc1ccccc1Cl)C(F)(F)F | 9.8 | 
COC(C)(C(=O)NC1C2CC3CC(C2)CC1C3)C(F)(F)F (stereo not given) |  | IA [3]: inactive
CCCC1CCN(C(=O)[C@](C)(O)C(F)(F)F)CC1 | 75 | 
CCCC1CCN(C(=O)C(C)(OC)C(F)(F)F)CC1 (stereo not given) |  | IA [3]: inactive
COC(C)(C(=O)Nc1ccccc1Cl)C(F)(F)F (stereo not given) |  | IA [3]: inactive
CC1(C(F)(F)F)OC(=O)N(C2CCCCC2)C1=O (stereo in doubt; 9) |  | IA [3]: inactive
C[C@@H]1CN(C(=O)[C@@](C)(O)C(F)(F)F)[C@@H](C)CN1C(=O)C1CCCCC1 | 0.013 | 
CCC(O)(C(=O)Nc1ccccc1Cl)C(F)(F)F (stereo not given) | 20 | 
CNC(=O)N1CCCCC1 |  | IA [3]: inactive
O=C(C(Cl)Cl)N1CCC(Cc2ccccc2)CC1 | 0.179 | NA (Rattus norvegicus [8]): inactive; EC50 (Homo sapiens [5]): 1.12 µM
CC(Oc1ccccc1)(C(=O)NC1CCCCC1)C(F)(F)F (stereo not given) |  | IA [3]: inactive
C[C@@H]1CN(S(=O)(=O)c2cccc3ccccc23)[C@@H](C)CN1C(=O)[C@@](C)(O)C(F)(F)F | 49 | 
CC(C)[C@H]1CN(C(=O)c2ccc(C#N)cc2)[C@H](C)CN1C(=O)[C@@](C)(O)C(F)(F)F | 17 | 
Cc1cc(C)c(S(=O)(=O)N2CCN(C(=O)[C@@](C)(O)C(F)(F)F)C[C@H]2C)c(C)c1 | 0.039 | 
CCCC1CCN(C(=O)[C@@](C)(O)C(F)(F)F)CC1 | 3.1 | 
C[C@](O)(C(=O)NC1C2CC3CC(C2)CC1C3)C(F)(F)F (stereo not given in full) | 11 | 
C/N=C(/S)N1CCC(Cc2ccccc2)CC1 | 560 | 
C[C@@H]1CN(C(=O)[C@@](C)(O)C(F)(F)F)[C@@H](C)CN1S(=O)(=O)c1cccc2ccccc12 | 0.0045 | NA (Rattus norvegicus [7]): inactive
COC(=O)c1ccc(C(=O)N2C[C@H](C)N(C(=O)[C@@](C)(O)C(F)(F)F)C[C@H]2C)cc1 | 0.019 | 
O=C(NC1C2CC3CC(C2)CC1C3)C1(O)CC1 (stereo not given) | 15 | 

Compound | IC50 [2] [µM] | other results
CC1CCCCN1C(=O)[C@@](C)(O)C(F)(F)F (stereo not given in full) | 2 | 
C[C@@H]1CN(C(=O)[C@@](C)(O)C(F)(F)F)[C@@H](C)CN1C(=O)c1cc(Cl)cc(Cl)c1 | 0.0033 | 
CC(C)CC(Cl)C(=O)N1CCC(Cc2ccccc2)CC1 (stereo not given) |  | IA [3]: inactive
C[C@@H]1CN(C(=O)[C@@](C)(O)C(F)(F)F)CCN1C(=O)C1CCCCC1 | 0.064 | Control (Rattus norvegicus [6]): 77%
COC(=O)N1CCC(Cc2ccccc2)CC1 | 1000 | 
CC(C)(O)C(=O)NC1C2CC3CC(C2)CC1C3 (stereo not given) | 10 | 
CC(Cl)C(=O)N1CCC(Cc2ccccc2)CC1 (stereo not given) | 2.6 | 
CC(O)C(=O)N1CCC(Cc2ccccc2)CC1 (stereo not given) | 310 | 
CC(=O)N1CCC(Cc2ccccc2)CC1 | 74 | IA (Homo sapiens [1]): inactive
C[C@@H]1CN(C(=O)[C@@](C)(O)C(F)(F)F)CCN1S(=O)(=O)c1ccc(C(C)(C)C)cc1 | 0.036 | 
O=C(NC1C2CC3CC(C2)CC1C3)C(O)(C(F)(F)F)C(F)(F)F (stereo not given) | 17 | 
O=C(Nc1ccc(Cl)cc1)N1CCC(Cc2ccccc2)CC1 |  | IA [3]: inactive
CNC(=O)N1CCC(Cc2ccccc2)CC1 | 22.4 | IA (Homo sapiens [1]): inactive
CC1(C(F)(F)F)OC(=O)N(C2CCCCC2)C1=O (stereo in doubt; 8) |  | IA [3]: inactive
C[C@@H]1CN(C(=O)[C@@](C)(O)C(F)(F)F)CCN1 |  | IA [3]: inactive
C[C@@](O)(C(=O)N1CCNCC1)C(F)(F)F |  | IA [3]: inactive
C[C@@](O)(C(=O)NC1CCCCC1)C(F)(F)F | 6.2 | 
CCC(O)(C(=O)NC1C2CC3CC(C2)CC1C3)C(F)(F)F (stereo not given) | 14 | 
O=C(N1CCC(Cc2ccccc2)CC1)C(Cl)(Cl)Cl | 30 | 
C[C@@](O)(C(=O)Nc1ccccc1Cl)C(F)(F)F | 0.3 | NA (Rattus norvegicus [8]): inactive; EC50 (Homo sapiens [5]): 5.4 µM
CCC(C)(O)C(=O)Nc1ccccc1Cl (stereo not given) | 23 | 
C[C@@](O)(C(=O)NC1C2CC3CC(C2)CC1C3)C(F)(F)F (stereo not given in full) | 0.3 | NA (Rattus norvegicus [8]): inactive
CNS(=O)(=O)Nc1ccccc1Cl |  | IA [3]: inactive
CC(=O)N1CCCCC1 |  | IA [3]: inactive
CN(C)C(=O)N1CCC(Cc2ccccc2)CC1 | 416 | 
CNS(=O)(=O)N1CCC(Cc2ccccc2)CC1 |  | IA [3]: inactive
CC(C)(O)C(=O)Nc1ccccc1Cl | 5 | 

Further lines, with some results ahead:

IC50 [2] [µM] | Compound | other results
23.9 | CC(O)(C(=O)N1CCCCC1)C(F)(F)F (stereo not given) | 
> 1 | C[C@@H]1CN(C(=O)[C@@](C)(O)C(F)(F)F)CCN1Cc1ccccc1 | 
4.16 | C[C@@](O)(C(=O)N1CCN(c2ccccc2)CC1)C(F)(F)F | Control (Rattus norvegicus [4]): 68%; EC50 (Homo sapiens [5]): 25.2 µM
0.0198 | C[C@@H]1CN(C(=O)[C@@](C)(O)C(F)(F)F)[C@@H](C)CN1C(=O)c1ccc(C(=O)c2ccccc2)cc1 | 
3.37 | C[C@@](O)(C(=O)N1CCN(c2ccccn2)CC1)C(F)(F)F | Control (Rattus norvegicus [4]): 68%; EC50 (Homo sapiens [5]): 13 µM
0.025 | C[C@@H]1CN(C(=O)[C@@](C)(O)C(F)(F)F)CCN1S(=O)(=O)c1cccc2ccccc12 | NA (Rattus norvegicus [7]): inactive
150 | CC(C)(O)C(=O)N1CCC(Cc2ccccc2)CC1 | 
5.02 | C[C@@](O)(C(=O)N1CCN(C(=O)c2cccc3ccccc23)CC1)C(F)(F)F | 
5.62 | C[C@@](O)(C(=O)N1CCCN(C(=O)c2ccccc2)CC1)C(F)(F)F | 
0.021 | C[C@@H]1CN(C(=O)[C@@](C)(O)C(F)(F)F)CCN1C(=O)OCc1ccccc1 | 
5.56 | C[C@@](O)(C(=O)N1CCN(S(=O)(=O)c2ccccc2)CC1)C(F)(F)F | 
0.0091 | C[C@@H]1CN(C(=O)[C@@](C)(O)C(F)(F)F)[C@@H](C)CN1/C(=N/C#N)Oc1ccccc1 | 
0.0143 | C[C@@H]1CN(C(=O)[C@@](C)(O)C(F)(F)F)[C@@H](C)CN1C(=O)OCc1ccccc1 | 
31.7 | C[C@@](O)(C(=O)N1CCN(C(=O)c2ccccc2)CC1)C(F)(F)F | 
0.037 | C[C@@H]1CN(C(=O)[C@@](C)(O)C(F)(F)F)CCN1S(=O)(=O)c1ccccc1 | NA (Rattus norvegicus [7]): inactive
19.9 | C[C@@](O)(C(=O)N1CCN(Cc2ccccc2)CC1)C(F)(F)F | 
> 300 | C[C@@H]1CN(Cc2ccccc2)[C@@H](C)CN1C(=O)[C@@](C)(O)C(F)(F)F | IA [3]: inactive
0.028 | C[C@@H]1CN(C(=O)[C@@](C)(O)C(F)(F)F)CCN1C(=O)c1cc(Cl)cc(Cl)c1 | 
2.16 | CC(O)(C(=O)N1CCC(Cc2ccccc2)CC1)C(F)(F)F (stereo not given) | NA (Rattus norvegicus [8]): inactive; EC50 (Homo sapiens [5]): 29 µM
0.112 | C[C@@H]1CN(C(=O)[C@@](C)(O)C(F)(F)F)CCN1c1cc([N+](=O)[O-])ccn1 | NA (Rattus norvegicus [7]): inactive
2.84 | C[C@@](O)(C(=O)N1CCN(c2cc([N+](=O)[O-])ccn2)CC1)C(F)(F)F | 
0.173 | C[C@@H]1CN(C(=O)[C@@](C)(O)C(F)(F)F)CCN1C(=O)c1ccccc1 | 
0.049 | C[C@@H]1CN(C(=O)[C@@](C)(O)C(F)(F)F)CCN1/C(=N/C#N)Oc1ccccc1 | Control (Rattus norvegicus [6]): 65%
6 | C[C@@](O)(C(=O)N1CCN(/C(=N/C#N)Oc2ccccc2)CC1)C(F)(F)F | 
6.7 | C[C@@](O)(C(=O)N1CCN(C(=O)c2ccc(C#N)cc2)CC1)C(F)(F)F | 
15 | C[C@@H]1CN(C(=O)[C@@](C)(O)C(F)(F)F)CCN1C(=O)c1ccc(C(=O)c2ccccc2)cc1 (stereo in doubt; 11r) | 
47 | C[C@@](O)(C(=O)N1CCCN(Cc2ccccc2)CC1)C(F)(F)F | 
0.034 | C[C@@H]1CN(C(=O)[C@@](C)(O)C(F)(F)F)CCN1C(=O)c1ccc(C(=O)c2ccccc2)cc1 (stereo in doubt; 11g) | Control (Rattus norvegicus [6]): 66%; EC50 (Homo sapiens [5]): 0.473 µM
2.59 | C[C@@](O)(C(=O)N1CCCN(c2cc(Cl)ccn2)CC1)C(F)(F)F | 
